Source: ChEMBL document CHEMBL1806437, “Design, synthesis and antileishmanial in vitro activity of new series of chalcones-like compounds: a molecular hybridization approach” (Bioorg Med Chem, 2011)
pIC50: −log10 of the molar value.

Key:
[1] = test system: Leishmania chagasi; assay: Antileishmanial activity against Leishmania chagasi MCAN/BR/99/JP15 promastigotes after 72 hrs by cell counting using Neubauer chamber; format: functional, organism-based; conditions: MCAN/BR/99/JP15, 72 h
In short: (§1)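 Log-phase promastigotes seeded at 1 × 10⁶ parasites/mL in Schneider's Drosophila medium with 20% FBS, streptomycin and penicillin (100 U/mL), 26 °C, with or without a range of compound concentrations; Glucantime and amphotericin B as reference controls. At 72 h cells fixed in citric acid/NaCl/formalin isotonic solution and counted microscopically; IC50/72 h by probit regression.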

[2] = test system: Leishmania amazonensis; assay: Antileishmanial activity against Leishmania amazonensis MHOM/IFLA/BR/67/PH8 promastigotes after 72 hrs by cell counting using Neubauer chamber; format: functional, organism-based; conditions: MHOM/IFLA/BR/67/PH8, 72 h; in short: as §1

| Compound | pIC50 [1] | pIC50 [2] |
| --- | --- | --- |
| C=C(C(=O)Oc1ccccc1C(=O)OC)C(O)c1ccncc1 (configuration not stated) | 4.48 | 4.62 |
| C=C(CCC(=O)Oc1ccccc1C(=O)OC)C(=O)Oc1ccccc1C(=O)OC | 4.31 | 4.65 |
| C[C@@H]1[C@H](O)[C@@H](C)/C=C/C=C/C=C/C=C/C=C/C=C/C=C/[C@H](O[C@@H]2O[C@H](C)[C@@H](O)[C@H](N)[C@@H]2O)C[C@@H]2O[C@](O)(C[C@@H](O)C[C@@H](O)[C@H](O)CC[C@@H](O)C[C@@H](O)CC(=O)O[C@H]1C)C[C@H](O)[C@H]2C(=O)O [AMPHOTERICIN B] | 6.16 | 6.92 |
| C=CC(=O)Oc1ccccc1C(=O)OC [METHYL SALICYLATE ACRYLIC ESTER] | 3.93 | 3.96 |
| COC(=O)c1ccccc1O [METHYL SALICYLATE] | 3.58 | 3.64 |

Results, then the molecule that gave them:

| pIC50 [1] | pIC50 [2] | Compound |
| --- | --- | --- |
| 4.99 | 5.12 | C=C(C(=O)Oc1ccccc1C(=O)OC)C(O)c1ccccc1[N+](=O)[O-] (configuration not stated) |
| 4.39 | 4.64 | C=C(C(=O)Oc1ccccc1C(=O)OC)C(O)c1cccc([N+](=O)[O-])c1 (configuration not stated) |
| 4.24 | 4.95 | C=C(C(=O)Oc1ccccc1C(=O)OC)C(O)c1ccc([N+](=O)[O-])cc1 (configuration not stated) |
| 4.41 | 4.51 | C=C(C(=O)Oc1ccccc1C(=O)OC)C(O)c1cccnc1 (configuration not stated) |
| 4.37 | 4.66 | C=C(C(=O)Oc1ccccc1C(=O)OC)C(O)c1ccc(Br)cc1 (configuration not stated) |
| 4.38 | 5.05 | C=C(C(=O)Oc1ccccc1C(=O)OC)C(O)c1ccc2ccccc2c1 (configuration not stated) |
